HTR5A inv ctr: inverse agonist of human HTR5A in OPRM1-OPRD1 counter-screen. HTR5A cell line, luminescence, inverse agonism. 0.083% of 340,000 active. P47898. inhibition, % at 9.3 µM; in the data active = inhibition mostly above about 23%, no sharp cut-off; inactive = mostly below about 18%
Target sequence (P47898 whole entry, looked up): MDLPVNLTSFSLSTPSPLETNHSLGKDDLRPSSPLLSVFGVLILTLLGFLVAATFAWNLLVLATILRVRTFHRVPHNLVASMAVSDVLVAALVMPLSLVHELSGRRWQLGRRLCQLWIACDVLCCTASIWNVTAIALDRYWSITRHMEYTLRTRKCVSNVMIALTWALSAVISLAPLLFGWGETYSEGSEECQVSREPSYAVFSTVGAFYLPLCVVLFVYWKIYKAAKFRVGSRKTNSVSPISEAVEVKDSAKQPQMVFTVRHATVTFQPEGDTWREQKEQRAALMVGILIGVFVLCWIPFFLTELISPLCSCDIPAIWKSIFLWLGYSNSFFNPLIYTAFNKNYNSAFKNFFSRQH
MOR-DOR inv ag-1: mu-delta opioid heterodimer inverse agonism; P35372+P41143; cell-based MOR-DOR heterodimer luminescence; inhibition, % at 9.3 µM; 0.21% of 340,000 active; in the data active = inhibition above about 22%, passing the limit was not always enough
Arrestin-AP2 inh: blocks beta-arrestin peptide binding to AP2 adaptin; FITC-arrestin peptide / GST-AP2 beads, flow cytometry; AP2 beta2 appendage carries R879A mutation; inhibition, % at 10 µM; 0.31% of 340,000 active; AID 504490;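 active = inhibition above a set limit, near 3 SD of compounds lacking own fluorescence, cut at about 54% in these data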
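test system = AP2 appendage R879A on GSH beads | buffer or medium = PBS plus Tween 20 (0.05%) and BSA (0.1%) | incubation = 12 min plus 1 h, RT | detection = bead flow cytometry, FITC channel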
DAGLB inh: blocks human DAGLB lipase activity. Q8NCG7. HEK293T DAGLB membrane lysate, EnzChek fluorogenic substrate. inhibition, % at 5.17 µM. 0.059% of 340,000 active; in the data active = inhibition above about 34%
HTR5A ag: HTR5A agonism, opioid heterodimer counter-screen; P47898; HTR5A agonist assay, luminescence, cell-based; activation, % at 9.3 µM; 0.61% of 340,000 active; AID 504692; in the data active = activation mostly above about 9.5%, no sharp cut-off; inactive = mostly below about 7.6%
MOR-DOR ag: OPRM1-OPRD1 heterodimerization agonism; P35372+P41143; cells, luminescence; activation, % at 9.3 µM; 0.3% of 340,000 active; AID 504326; in the data active = activation above about 18%
OPRM1-D1 ag cf: confirmation of human OPRM1-OPRD1 heterodimerization agonists | shares compounds with MOR-DOR ag | cells, MOR-DOR heterodimerization, luminescence complementation | activation, % at 9.3 µM | 45% of 830 active | AID 504904; in the data active = activation above about 18%
HTR5A ag counter: activates human HTR5A in OPRM1-OPRD1 agonist counter-screen | activation, % at 9.3 µM | shares compounds with MOR-DOR ag | 8% of 830 active | HTR5A agonist counterscreen, cell luminescence; in the data active = activation above about 17%
MOR-DOR inv conf: OPRM1-OPRD1 heterodimer inverse agonism, confirmation; shares compounds with MOR-DOR inv ag-1; cells expressing OPRM1/OPRD1 heterodimer, luminescence; inhibition, % at 9.3 µM; 20% of 580 active; AID 504900; in the data active = inhibition above about 32%
HTR5A inv ctr2: counter-screen for OPRM1-OPRD1 inverse agonists: human HTR5A inverse agonism; 580 tested, under 10 active; shares compounds with MOR-DOR inv ag-1; AID 504914; inhibition, % at 9.3 µM; HTR5A-expressing cells, luminescence
DAGLB inh conf: DAGLB (human) inhibition, confirmation screen | shares compounds with DAGLB inh | HEK293T DAGLB membrane lysate, EnzChek fluorogenic substrate | AID 504445 | 73% of 190 active | inhibition, % at 5.17 µM;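 active = mean inhibition over triplicate wells above a set limit taken from the primary lipase screen, cut at about 34% in these data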
Arr AP2 CP1: inhibitors of human beta-arrestin and AP2 interaction. 2% of 1,300 active. AID 504908. shares compounds with Arrestin-AP2 inh. GST-AP2 beads, FITC arrestin peptide binding, flow cytometry; GST-fused beta2-adaptin appendage, R879A mutant. inhibition, % at 10 µM;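 active = inhibition above a set limit, roughly 3 SD of non-fluorescent compound noise, cut at about 38% in these data; inactive = inhibition at or below that limit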;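 also: loss of bead fluorescence from 50 nM FITC arrestin peptide bound to appendage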
GST GSH counter: counter-screen for beta-arrestin AP2 inhibitors: GST-GSH bead binding; shares compounds with Arrestin-AP2 inh; GST-fluorescein binding to GSH beads, fluorescence; inhibition, % at 10 µM; 2% of 1,300 active; AID 588338;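 active = inhibition above 50%, about 3 SD of the inhibition seen with non-fluorescent compounds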;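 also: fluorescein maleimide labelled GST captured on 4 micron glutathione beads; higher means more loss of bead fluorescence from quenching or blocked binding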
MOR-DOR inv ag-2: counter-screen for HTR5A inverse agonists: OPRM1-OPRD1 heterodimerization inverse agonism. shares compounds with HTR5A inv ctr. U2OS counter-screen cells, complementation luminescence. inhibition, % at 9.3 µM. 190 tested, under 10 active
HTR5A inv confrm: confirmation of human HTR5A inverse agonists. HTR5A-expressing cells, inverse agonism, luminescence. 190 tested, under 10 active. inhibition, % at 9.3 µM. shares compounds with HTR5A inv ctr
Hits are given with their value; - = inactive; . = no result given; ! = not active in a repeat. Compounds with a hit are over-represented: about 1.4% of the library has one in this group of screens. Unless noted, no rule for the calls is given here.

SMILES | HTR5A inv ctr | MOR-DOR inv ag-1 | Arrestin-AP2 inh | DAGLB inh | HTR5A ag | MOR-DOR ag | others
CCCN1CCc2cccc3c2[C@H]1Cc1ccc(O)c(O)c1-3 | - | - | - | - | - | 19 | OPRM1-D1 ag cf=20;HTR5A ag counter=-
O=c1[nH]c(O)c(N=Nc2cc([N+](=O)[O-])ccc2O)c(=O)[nH]1 | 28 | - | - | - | - | - | MOR-DOR inv ag-2=-;HTR5A inv confrm=-
CCCCCCC(C)(C)c1ccc([C@@H]2C[C@H](O)CC[C@H]2CCCO)c(O)c1 | - | - | - | - | - | -
CC(=O)O[C@]1(c2ccccc2)CCN(C)[C@H]2CCCC[C@@H]21 | - | - | - | - | - | -
C[C@]12CCC3C(CC[C@H]4C[C@@H](O)CC[C@]34C)C1CC[C@@H]2OC(=O)[C@H](N)CCCCN (some centres not stated) | - | - | - | - | - | -
c1ccc(-c2ccc(CN3Cc4ccccc4-n4nncc4C3)cc2)cc1 | . | . | . | - | . | .
ON1C2CCCCC2N(O)C1c1ccccc1F (configuration not stated) | - | 54 | - | - | - | - | MOR-DOR inv conf=-;HTR5A inv ctr2=-
COC[C@H]1OC(=O)c2coc3c2[C@@]1(C)C1=C(C3=O)[C@@H]2CCC(=O)[C@@]2(C)C[C@H]1OC(C)=O | - | - | - | - | - | -
CC1CCC/C=C/C2CC(O)CC2C(O)/C=C/C(=O)O1 (configuration not stated) | - | 38 | - | - | - | - | MOR-DOR inv conf=-;HTR5A inv ctr2=-
CCOC(=O)c1c(NS(=O)(=O)c2ccccc2)n(CCCOC)c2nc3ccccc3nc12 | - | 46 | - | - | - | - | MOR-DOR inv conf=-;HTR5A inv ctr2=-
CN1CCN(c2c(F)cc([N+](=O)[O-])c(N)c2Br)CC1 | 34 | - | - | - | - | - | MOR-DOR inv ag-2=-;HTR5A inv confrm=-
CCOC(=O)c1c(/N=C/c2c(O)n(-c3ccccc3F)c(=S)[nH]c2=O)sc2c1CCCC2 | - | - | 84 | - | - | - | Arr AP2 CP1=-;GST GSH counter=-
C[N+]12CCC(CC1)C(=C(c1ccccc1)c1ccccc1)C2 | - | - | 66 | - | - | - | Arr AP2 CP1=-;GST GSH counter=-
O=c1c2ccccc2[se]n1-c1ccccc1 | - | - | 92 | - | - | - | Arr AP2 CP1=125!;GST GSH counter=-
O=C(NCCO)c1nsnc1NCCCl | - | - | 58 | - | - | - | Arr AP2 CP1=-;GST GSH counter=-
O=[N+]([O-])c1cc(O)c(O)c([N+](=O)[O-])c1 | - | - | - | 42 | - | - | DAGLB inh conf=-
O=C1CCC2(O)C3Cc4ccc(O)c5c4C2(CCN3Cc2ccoc2)C1O5 (configuration not stated) | . | . | . | - | . | .
CC(C)(C)N1CC(C(=O)c2ccccc2)C1c1ccccc1 (configuration not stated) | - | - | - | - | - | -
C(=NC1CCCCC1)c1c[nH]c2ccccc12 | - | - | - | - | - | -
O=C(Nc1cc(Cl)cc(Cl)c1)N1Cc2ccccc2-n2nncc2C1 | . | . | . | - | . | .
CCCC1(CC(C)CC)C(=O)NC(=O)NC1=O (configuration not stated) | . | . | . | - | . | .
COc1ccc2c(c1O)-c1c(OC)c(OC)cc3c1[C@H](C2)N(C)CC3 | - | - | - | - | - | -
C[C@H]1CC[C@@H]2[C@@H](C)[C@H]3[C@H](C[C@H]4[C@@H]5CC=C6C[C@@H](O[C@@H]7O[C@H](CO)[C@H](O)[C@H](O[C@@H]8O[C@H](CO)[C@@H](O)[C@H](O)[C@H]8O)[C@H]7O[C@@H]7O[C@@H](C)[C@H](O)[C@@H](O)[C@H]7O)CC[C@]6(C)[C@H]5CC[C@]34C)N2C1 | - | - | - | - | - | -
O=c1c2ccccc2nc(-c2ccccc2)n1-c1ccccc1 | - | - | - | - | - | -
COCCn1c(O)c(/C=N/NC(=O)CSC(=S)N2CCCC2)c(=O)[nH]c1=S | 30 | - | - | - | - | - | MOR-DOR inv ag-2=-;HTR5A inv confrm=-
SMILES | HTR5A inv ctr | MOR-DOR inv ag-1 | Arrestin-AP2 inh | DAGLB inh | HTR5A ag | MOR-DOR ag | others
O=C(c1ccco1)N1Cc2ccccc2-n2nncc2C1 | . | . | . | - | . | .
COc1ccc(P2(=O)Nc3ccccc3N2)cc1 | - | - | - | - | - | -
Clc1ccc(COC(Cn2ccnc2)c2ccc(Cl)cc2Cl)cc1 (configuration not stated) | - | - | - | - | - | -
Cc1ccc2c(c1)Oc1ccccc1N=C2 | . | . | . | - | . | .
CC(C)=CCN1CC[C@@]2(C)c3cc(O)ccc3CC1C2C (some centres not stated) | - | - | - | - | - | -
C[C@]12CCC3C(CC[C@H]4C[C@@H](O)CC[C@]34C)[C@H]1C=CC2=O (some centres not stated) | - | - | - | - | - | -
CC(C)=CCN1CC[C@@]2(C)c3cc(O)ccc3C[C@@H]1C2C (some centres not stated) | - | - | - | - | - | 37.4 | OPRM1-D1 ag cf=-;HTR5A ag counter=-
CN1C(=O)N(C)C(=O)C2(Cc3cc(NC(=O)c4ccccc4Cl)ccc3N3CCCC32)C1=O (configuration not stated) | - | - | 56 | - | - | - | Arr AP2 CP1=-;GST GSH counter=-
COC(=O)c1c(N)n(Cc2ccc(OC)cc2)c2nc3ccccc3nc12 | - | 32 | - | - | - | - | MOR-DOR inv conf=-;HTR5A inv ctr2=-
O=C(c1ccc(Cl)cc1)C12CN3CN(CN(C3)C1)C2 | - | - | 105 | - | - | - | Arr AP2 CP1=-;GST GSH counter=-
COCCOC(=O)c1c(N)n(Cc2ccco2)c2nc3ccccc3nc12 | - | 29 | - | - | - | - | MOR-DOR inv conf=-;HTR5A inv ctr2=-
CN1CCN(c2ccc(N)cc2Cl)CC1 | . | . | 59 | . | . | . | Arr AP2 CP1=-;GST GSH counter=52
CC1([N+](=O)[O-])COP(=O)(NC2CCCC2)OC1 (configuration not stated) | - | - | - | - | - | -
C[C@H]1CCC/C=C/C2C[C@H](O)CC2[C@H](O)/C=C/C(=O)O1 (some centres not stated) | - | 38 | - | - | - | - | MOR-DOR inv conf=-;HTR5A inv ctr2=-
COc1ccc(C2=CC(c3ccc4c(c3)OCO4)c3c(c4ccccc4oc3=O)O2)cc1OC (configuration not stated) | - | - | - | - | - | -

Screens from PubChem.
